Experimental data as given in ChEMBL document CHEMBL5247600, “Rational design of metabolically stable HDAC inhibitors: An overhaul of trifluoromethyl ketones” (Eur J Med Chem, 2022).
Active and inactive are the calls of the source. No cut-off for these calls is given here.

Tests used:
[1] = system: HCT-116; experiment: Anticancer activity against human HCT-116 cells assessed as cell growth inhibition incubated for 3 days by methylene blue staining based colorimetric assay; type: functional; details: HCT-116, 72 h
[2] = system: HCT-116; experiment: Anticancer activity against human HCT-116 cells assessed as cell survival rate at 30 uM incubated for 3 days by methylene blue staining based colorimetric assay; type: functional; details: time 3 day
Outline: (§1)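 Cells kept in DMEM with 10% calf or fetal bovine serum plus penicillin/streptomycin (1000 U/ml each) at 37 °C, 5% CO2. Seeded at 5000/well (n = 3), treated next day, then after 3 days fixed/stained 30 min at room temperature with methylene blue saturated in 50% ethanol.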

[3] = Cytotoxicity against human WI-38 cells assessed as cell survival rate at 30 uM incubated for 3 days by methylene blue staining based colorimetric assay; type: toxicity; details: time 3 day, read-out: Activity; outline: as §1
[4] = system: Panel NCI-60 (60 carcinoma cell lines); experiment: Anticancer activity against human Panel NCI-60 (60 carcinoma cell lines) cells assessed as cell growth inhibition at 10 uM incubated for 3 days by methylene blue staining based colorimetric assay relative to control; type: functional; set-up: scale not given: the % may be the effect or the level left; details: time 3 day
Outline: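 NCI-60 one-dose screen at a single concentration of 10 μM. Read-out is mean growth percentage across the panel; positive values denote cytostatic activity and negative values cytotoxicity.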

[5] = system: HCT-116; experiment: Anticancer activity against human HCT-116 cells assessed as cell survival rate incubated for 3 days by methylene blue staining based colorimetric assay; type: functional; details: HCT-116, 72 h; outline: as §1
[6] = system: NCI-H522; experiment: Anticancer activity against human NCI-H522 cells assessed as cell survival rate at 30 uM incubated for 3 days by methylene blue staining based colorimetric assay; type: functional; details: time 3 day; outline: as §1
[7] = Cytotoxicity against human RPE cells assessed as cell survival rate at 30 uM incubated for 3 days by methylene blue staining based colorimetric assay; type: toxicity; details: time 3 day, read-out: Activity; outline: as §1
[8] = system: NCI-H522; experiment: Anticancer activity against human NCI-H522 cells assessed as cell survival rate incubated for 3 days by methylene blue staining based colorimetric assay; type: functional; details: NCI-H522, 72 h; outline: as §1
[9] = Cytotoxicity against human RPE cells assessed as cell survival rate incubated for 3 days by methylene blue staining based colorimetric assay; type: toxicity; outline: as §1
[10] = Cytotoxicity against human WI-38 cells assessed as cell survival rate incubated for 3 days by methylene blue staining based colorimetric assay; type: toxicity; outline: as §1
[11] = system: Panel NCI-60 (60 carcinoma cell lines); experiment: Anticancer activity against human Panel NCI-60 (60 carcinoma cell lines) cells assessed as total cell growth inhibition incubated for 3 days by methylene blue staining based colorimetric assay relative to control; type: functional; details: 72 h, time 3 day
Outline: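 NCI-60 five-dose screen at five concentrations. […] TGI is the concentration giving total growth inhibition.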

[12] = system: Panel NCI-60 (60 carcinoma cell lines); experiment: Anticancer activity against human Panel NCI-60 (60 carcinoma cell lines) cells assessed as cell growth inhibition incubated for 3 days by methylene blue staining based colorimetric assay relative to control; type: functional; details: 72 h, time 3 day
Outline: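 NCI-60 five-dose screen at five concentrations. TGI is the concentration giving total growth inhibition.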

[13] = Metabolic stability in human Liver S9 fraction assessed as metabolite TFMA 90 formation and measured for 30 mins by LC-ESI-MS analysis; type: ADME, subcellular; details: s9, 0.5 h
Outline: (§2)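 Human liver S9 fraction assay. Substrate 0.02 mM, 0.1 M buffer and 1 mM NADPH preincubated 10 min at 37 °C, then S9 (0.5 mg) added in 1 mL total; run in duplicate. Aliquots taken every 15 min or at 1 h and 2 h, residue taken up in methanol, diluted 1:1 with water and analysed by LC-ESI-MS tracking M+1 ions.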

[14] = Metabolic stability in human Liver S9 fraction assessed as disappearance of compound and measured after 15 mins by LC-ESI-MS analysis; type: ADME, subcellular; outline: as §2
[15] = system: HT-1080; experiment: Anticancer activity against human HT-1080 cells assessed as cell growth inhibition incubated for 3 days by methylene blue staining based colorimetric assay; type: functional; details: HT-1080, 72 h; outline: as §1
[16] = system: HeLa; experiment: cells; type: functional, cell-based; details: Homo sapiens, 72 h
[17] = system: MDA-MB-468; experiment: cells; type: functional, cell-based; details: Homo sapiens, MDA-MB-468, 72 h
[18] = system: NCI-H522; experiment: cells; type: functional, cell-based; details: Homo sapiens, NCI-H522, 72 h
[19] = system: MDA-MB-231; experiment: Anticancer activity against human MDA-MB-231 cells assessed as cell growth inhibition incubated for 3 days by methylene blue staining based colorimetric assay; type: functional; details: MDA-MB-231, 72 h; outline: as §1
[20] = system: U2OS; experiment: Anticancer activity against human U2OS cells assessed as cell growth inhibition incubated for 3 days by methylene blue staining based colorimetric assay; type: functional; details: 72 h; outline: as §1
[21] = Metabolic stability in human Liver S9 fraction assessed as disappearance of compound and measured after 2 hrs by LC-ESI-MS analysis; type: ADME, subcellular; details: s9, 2 h; outline: as §2
[22] = system: HCT-116; experiment: Induction of apoptosis in human HCT116 cells assessed as increase in cleaved PARP1 level at 4 to 8 uM incubated for 24 hrs by Western blot analysis; type: functional, cell-based; details: dose 4-8 µM
Outline: (§3)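 HCT116 cells treated 24 h at the indicated concentrations. Lysates normalized by BCA, run on 12.5% SDS-PAGE and transferred to PVDF. Blocked 1 h in 5% milk/PBST, primary antibody against cleaved PARP overnight at 4 °C, then HRP secondary 1:10 000 and ECL detection.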

[23] = system: HCT-116; experiment: Induction of apoptosis in human HCT116 cells assessed as increase in cleaved PARP1 level at 5 to 10 uM incubated for 24 hrs by Western blot analysis; type: functional, cell-based; details: dose 5-10 µM; outline: as §3

SMILES | IC50 [1] [µM] | other results
O=C(CCCCCCNC(=O)C(O)(O)C(F)(F)F)Nc1nc2ccc(Br)cc2o1 | 12.1 | –
COc1ccccc1NC(=O)CCCCCCNC(=O)C(O)(O)C(F)(F)F | 10.1 | –
COc1ccc(NC(=O)CCCCCCNC(=O)C(O)(O)C(F)(F)F)cc1 | 4.52 | Activity [2]: 10%; viability at 72 h, 30 µM [3]: > 80%; Activity [4]: 37.09%; IC50 [5]: 3.13 µM; Activity [6]: 20%; viability at 72 h, 30 µM [7]: > 50%; IC50 [8]: 8.05 µM; IC50 at 3 days [9]: > 30 µM; IC50 at 3 days [10]: > 30 µM
COc1ccc2nc(NC(=O)CCCCCCNC(=O)C(O)(O)C(F)(F)F)sc2c1 | 7.56 | –
CCOc1ccc(-c2cnc(NC(=O)CCCCCCNC(=O)C(O)(O)C(F)(F)F)s2)cc1 | 4.05 | –
OC(c1c(F)c(F)c(-n2cc(-c3ccccc3)nn2)c(F)c1F)C(F)(F)F (stereo not drawn) | > 100 | –
O=C(CCCCCCNC(=O)C(O)(O)C(F)(F)F)Nc1c(F)cc(F)cc1F | 22.2 | –
COc1ccc(OC)c(NC(=O)CCCCCCNC(=O)C(O)(O)C(F)(F)F)c1 | 3.87 | Activity [4]: 35%
O=C(CCCCCCNC(=O)C(O)(O)C(F)(F)F)Nc1nc(-c2ccccc2)c(-c2ccccc2)s1 | 29.9 | –
CC(=O)C(=O)NCCCCC(=O)Nc1ccccc1 | > 100 | –
CC(=O)C(=O)NCCCCCCC(=O)Nc1ccccc1 | > 100 | –
C/C(=N\O)C(=O)NCCCCCCC(=O)Nc1ccccc1 | > 100 | –
O=C(CCCCCCNC(=O)C(O)(O)C(F)(F)F)Nc1ccc(Cl)cc1 | 4.23 | TGI [11]: 26.9 µM; GI50 [12]: 5.13 µM; Activity [4]: 15.99%
O=C(CCCCNC(=O)c1cc(=O)c(O)co1)Nc1ccccc1 | > 100 | –
NC(=O)C(=O)NCCCCC(=O)Nc1ccccc1 | > 100 | –
O=C(CCCCCCNC(=O)c1cc(=O)c(O)co1)Nc1ccccc1 | > 100 | –
O=C(CCCCNC(=O)C(O)(O)C(F)(F)F)Nc1ccccc1 | 20.3 | –
O=C(CCCCCCC(O)C(F)(F)F)Nc1ccccc1 (stereo not drawn) | > 40 | –
O=C(CCCCCCC(=O)C(F)(F)F)Nc1ccccc1 | 10.1 | Stability [13]: Unstable; Stability [14]: Unstable
NC(=O)C(=O)NCCCCCCCC(=O)Nc1ccccc1 | > 100 | –

SMILES | IC50 [1] [µM] | other results
Cc1ccc(S(=O)(=O)Nc2ccc(NC(=O)CCCCCCNC(=O)C(O)(O)C(F)(F)F)cc2)cc1 | 17.2 | –
O=C(CCCNC(=O)C(O)(O)C(F)(F)F)Nc1ccccc1 | 34.8 | –
O=C(CCCCCCNC(=O)C(O)(O)C(F)(F)F)Nc1nc2ccccc2s1 | 2.37 | IC50 [15]: 2650 nM; IC50 [16]: 1520 nM; IC50 [17]: 1310 nM; TGI [11]: 21.4 µM; GI50 [12]: 3.39 µM; Activity [4]: -2.45%; IC50 [18]: 2.86 µM; IC50 [19]: 1830 nM; IC50 [20]: 1410 nM
O=C(CCCCCCC(=O)Nc1ccccc1)NO [VORINOSTAT] | – | IC50 [15]: 3560 nM
O=C(CCCCCCNC(=O)C(O)(O)C(F)(F)F)Nc1ccc(F)cc1 | 7.57 | –
CC(=O)c1ccc(NC(=O)CCCCCCNC(=O)C(O)(O)C(F)(F)F)cc1 | 12.1 | –
O=C(CCCCCCNC(=O)C(O)(O)C(F)(F)F)Nc1cccc(Br)c1 | 3.06 | –
O=C(CCCCCCNC(=O)C(O)(O)C(F)(F)F)Nc1ccc(F)cc1F | 18.5 | –
O=C(CCCCCCNC(=O)C(O)(O)C(F)(F)F)Nc1nc2ccc(Cl)cc2s1 | 11 | –
O=C(CCCCCCNC(=O)C(O)(O)C(F)(F)F)Nc1ccc(S(F)(F)(F)(F)F)cc1 | 9.11 | –
O=C(CCCCCCNC(=O)C(O)C(F)(F)F)Nc1nccs1 (stereo not drawn) | > 40 | Stability [21]: Stable
O=C(CCCCCCNC(=O)C(O)(O)C(F)(F)F)Nc1ccccc1Br | 14.5 | –
O=C(CCCCCNC(=O)c1ccc[nH]1)Nc1ccccc1 | > 100 | –
O=C(CCCCCCNC(=O)C(O)(O)C(F)(F)F)Nc1nc2ccc(F)cc2s1 | 6.47 | –
COc1ccc(-c2cnc(NC(=O)CCCCCCNC(=O)C(O)(O)C(F)(F)F)s2)cc1 | – | TGI [11]: 8.51 µM
C/C(=N\O)C(=O)NCCCCC(=O)Nc1ccccc1 | > 100 | –
O=C(CCCCCCNC(=O)C(O)(O)C(F)(F)F)Nc1ccncc1 | 6.67 | –
CC(=O)C(=O)NCCCCCC(=O)Nc1ccccc1 | > 100 | –
O=C(CCCCCCNC(=O)C(O)(O)C(F)(F)F)Nc1ccc(C(=O)c2ccccc2)cc1 | > 40 | –
Cc1nc(NC(=O)CCCCCCNC(=O)C(O)(O)C(F)(F)F)sc1-c1ccccc1 | 10.1 | –

SMILES | IC50 [1] [µM] | other results
C/C(=N\O)C(=O)NCCCCCC(=O)Nc1ccccc1 | > 100 | –
COc1ccc2sc(NC(=O)CCCCCCNC(=O)C(O)(O)C(F)(F)F)nc2c1 | 2.18 | IC50 [15]: 2280 nM; IC50 [17]: 3650 nM; TGI [11]: 12.3 µM; GI50 [12]: 1.23 µM; Activity [4]: -4.91%; IC50 [18]: 3.23 µM; IC50 [19]: 810 nM; Activity [22]: Active; IC50 [20]: 3290 nM
O=C(CCCCCCNC(=O)C(O)(O)C(F)(F)F)Nc1ccc(Br)cc1 | – | TGI [11]: 20.9 µM; GI50 [12]: 3.16 µM; Activity [4]: 2.58%
O=C(CCCCCCNC(=O)C(O)(O)C(F)(F)F)Nc1nccs1 | 10.8 | Stability [21]: Stable
O=C(CCCCCCNC(=O)C(O)(O)C(F)(F)F)Nc1ccc(-c2ccccc2)cc1 | – | TGI [11]: 15.1 µM; Activity [4]: 2.1%
NC(=O)C(=O)NCCCCCC(=O)Nc1ccccc1 | > 100 | –
O=C(CCCCCCNC(=O)C(O)(O)C(F)(F)F)Nc1cccc2ccccc12 | 6.48 | –
OC(O)(c1c(F)c(F)c(-n2cc(-c3ccccc3)nn2)c(F)c1F)C(F)(F)F | > 100 | –
O=C(CCCCCCNC(=O)C(O)(O)C(F)(F)F)Nc1nc2ccc(Br)cc2s1 | 10.3 | –
O=C(CCCCCCCNC(=O)c1cc(=O)c(O)co1)Nc1ccccc1 | > 100 | –
O=C(CCCCCCNC(=O)C(O)(O)C(F)(F)F)Nc1ccccc1 | 9.14 | –
O=C(CCCCCCCNC(=O)C(O)(O)C(F)(F)F)Nc1ccccc1 | 41.7 | –
COc1cc(NC(=O)CCCCCCNC(=O)C(O)(O)C(F)(F)F)cc(OC)c1OC | 14.1 | –
COc1cccc(NC(=O)CCCCCCNC(=O)C(O)(O)C(F)(F)F)c1 | 6.11 | –
O=C(CCCCCCNC(=O)C(O)(O)C(F)(F)F)Nc1nc2ccccc2o1 | 3.45 | –
O=C(CCCCCCNC(=O)C(O)(O)C(F)(F)F)Nc1ncc(-c2ccccc2)s1 | – | Activity [4]: -10.06%
O=C(CCCCCCNC(=O)C(O)(O)C(F)(F)F)Nc1ncc(-c2ccc(Br)cc2)s1 | – | TGI [11]: 11.4 µM; Activity [4]: -11.47%; Activity [23]: Active
O=C(CCCCCNC(=O)c1cc(=O)c(O)co1)Nc1ccccc1 | > 100 | –
